PubChem BioAssay AID2430 (Vanderbilt High Throughput Screening Facility, 2010)
Activity calls are given as the source filed them. No rule for the calls is given here.

Biological target: Muscarinic acetylcholine receptor M2 (Homo sapiens) (UniProt P08172)
Assay: potentiation of ACh calcium response at M2 – cell-based, CHO-K1 M2/Gqi5, Fluo-4 calcium, ACh EC20, selectivity assay for M1 muscarinic PAM project, dose response (AID 2430)
Settings: CHO-K1 M2/Gqi5 calcium Fluo-4, ACh EC20 PAM mode; series mostly up to 30 µM
Method in brief: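 Test system: CHO-K1 cells transfected with human M2 receptor and Gqi5; buffer or medium: HEPES- and probenecid-supplemented HBSS, pH 7.4; also added: acetylcholine at roughly EC20 (submaximal) concentration; doses: test compound with 0.3% DMSO final; times: 37 °C dye loading, 1.5 min compound, 50 s ACh, 25 °C; measured by: calcium flux measured with Fluo-4 fluorescent dye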

Chain of Muscarinic acetylcholine receptor M2 (Homo sapiens) (P08172 whole entry, looked up): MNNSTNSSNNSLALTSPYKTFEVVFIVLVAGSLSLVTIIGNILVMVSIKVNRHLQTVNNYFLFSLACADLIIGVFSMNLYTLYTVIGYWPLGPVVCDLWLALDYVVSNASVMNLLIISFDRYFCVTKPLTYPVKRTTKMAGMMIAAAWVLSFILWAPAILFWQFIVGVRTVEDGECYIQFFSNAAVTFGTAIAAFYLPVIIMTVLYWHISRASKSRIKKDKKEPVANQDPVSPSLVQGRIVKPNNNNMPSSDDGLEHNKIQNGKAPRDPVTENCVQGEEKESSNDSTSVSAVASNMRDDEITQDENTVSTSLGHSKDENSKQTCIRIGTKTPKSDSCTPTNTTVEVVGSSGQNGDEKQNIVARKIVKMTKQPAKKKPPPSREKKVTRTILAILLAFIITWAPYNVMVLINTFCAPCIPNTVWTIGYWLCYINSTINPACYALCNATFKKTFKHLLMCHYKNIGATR

outcome, inactive:
Cc1cc(NC(=O)CS(=O)(=O)c2cn(Cc3cc(Br)ccc3F)c3ccccc23)no1, O=C1C(=O)N(Cc2ccc(Oc3ccccc3)cc2)c2ccc(OC(F)(F)F)cc21, Cn1cc(-c2cc(F)c(CN3C(=O)C(=O)c4ccccc43)c(F)c2)cn1, Cn1cc(-c2ccc(CN3C(=O)C(=O)c4ccccc43)c(F)c2)cn1
